Experimental data as given in ChEMBL document CHEMBL1914330 (Eur J Med Chem, 2011).
Calls of active or inactive are those of the source. The calls are words filed in the database; no cut-off is given here.

Key:
HeLa = experiment: Antiproliferative activity against human HeLa cells after 2 days by coulter counter analysis; assay type: functional, cell-based; details: 48 h
Outline: (§1)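 Cells suspended at 300,000–500,000 cells/mL and mixed 1:1 with diluted compound. Incubated at 37 °C for two days, then counted with a Coulter counter. IC50 is the concentration inhibiting proliferation by 50%, as mean ± SE from dose-response curves of at least three independent experiments.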

FM3A = experiment: Antiproliferative activity against mouse FM3A cells after 2 days by coulter counter analysis; assay type: functional, cell-based; details: 48 h
CCRF-CEM [1] = experiment: Antiproliferative activity against human CEM cells after 2 days by coulter counter analysis; assay type: functional, cell-based; details: 48 h; outline: as §1
MOLT-4 = experiment: Antiproliferative activity against human MOLT4 cells after 2 days by coulter counter analysis; assay type: functional, cell-based; details: MOLT-4, 48 h
L1210 = experiment: Antiproliferative activity against mouse L1210 cells after 2 days by coulter counter analysis; assay type: functional, cell-based; details: L1210, 48 h; outline: as §1
Bos taurus = species: Bos taurus; experiment: Inhibition of bovine brain tubulin polymerization at 20 uM after 20 mins by turbidimetry
Outline: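 Purified bovine brain tubulin at 10 µM was preincubated with compound in glutamate buffer at 30 °C, then cooled to 0 °C and GTP added. Samples were warmed to 30 °C in a recording spectrophotometer and assembly followed by turbidity.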

[2] = Antiproliferative activity against human taxol-resistant A549-T12 cells after 72 hrs by MTT assay; assay type: functional, cell-based; details: A549, 72 h
Outline: (§2)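 Cells seeded at 8 × 10³ per well in complete medium and exposed to a range of compound concentrations at 37 °C for 72 h. Viability read by MTT test. IC50 taken as the concentration inhibiting proliferation by 50%.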

CCRF-CEM [3] = experiment: Antiproliferative activity against human CEM cells after 72 hrs by MTT assay; assay type: functional, cell-based; outline: as §2
[4] = Antiproliferative activity against human vinblastine-resistant CEM/VBL100 cells after 72 hrs by MTT assay; assay type: functional, cell-based; details: CEM/VBL100, 72 h; outline: as §2

Row | inhibition (Bos taurus) | IC50 (CCRF-CEM [3]) [µM] | SMILES | IC50 (HeLa) [µM] | IC50 (FM3A) [µM] | IC50 (CCRF-CEM [1]) [µM] | IC50 (MOLT-4) [µM] | IC50 (L1210) [µM] | IC50 [2] [µM] | IC50 [4] [µM]
1 | – | – | COc1ccc(C(=O)c2sc(N3CCCC3)nc2N)cc1 | > 200 | > 200 | > 200 | > 200 | > 200 | – | –
2 | inactive | – | COc1cc(C(=O)c2sc(N)nc2N)cc(OC)c1OC | 31 | 63 | 42 | – | 48 | – | –
3 | – | – | COc1ccc(/C=C\c2cc(OC)c(OC)c(OC)c2)cc1O [COMBRETASTATIN A4] | 0.002 | – | 0.002 | – | 0.003 | – | –
4 | inactive | – | COc1cc(C(=O)c2sc(N3CCCCC3)nc2N)cc(OC)c1OC | 11 | 39 | 22 | 16 | 43 | – | –
5 | – | – | CC(=O)O[C@H]1C(=O)[C@@]2(C)[C@H]([C@H](OC(=O)c3ccccc3)[C@]3(O)C[C@H](OC(=O)[C@H](O)[C@@H](NC(=O)c4ccccc4)c4ccccc4)C(C)=C1C3(C)C)[C@]1(OC(C)=O)CO[C@@H]1C[C@@H]2O [PACLITAXEL] | – | – | – | – | – | 0.075 | –
6 | – | – | CCCCN(C)c1nc(N)c(C(=O)c2cc(OC)c(OC)c(OC)c2)s1 | 31 | 47 | 42 | 32 | 53 | – | –
7 | – | – | Nc1nc(N2CCCC2)sc1C(=O)c1ccc(Cl)cc1 | > 200 | > 200 | > 200 | > 200 | > 200 | – | –
8 | – | – | COc1ccc(C(=O)c2sc(N3CCCC3)nc2N)cc1OC | 36 | 112 | 19 | 31 | 60 | – | –
9 | inactive | – | CCN(CC)c1nc(N)c(C(=O)c2cc(OC)c(OC)c(OC)c2)s1 | 38 | 115 | 78 | – | 62 | – | –
10 | – | – | Nc1nc(N2CCCC2)sc1C(=O)c1ccccc1 | > 200 | > 200 | > 200 | > 200 | > 200 | – | –
11 | – | 0.004 | CC[C@]1(O)C[C@@H]2CN(CCc3c([nH]c4ccccc34)[C@@](C(=O)OC)(c3cc4c(cc3OC)N(C)[C@H]3[C@@](O)(C(=O)OC)[C@H](OC(C)=O)[C@]5(CC)C=CCN6CC[C@]43[C@@H]65)C2)C1 [VINBLASTINE] | – | – | – | – | – | – | 0.23
12 | inactive | – | COc1cc(C(=O)c2sc(N(C)C)nc2N)cc(OC)c1OC | 8.2 | 12 | 11 | – | 11 | – | –
13 | – | – | COc1cccc(C(=O)c2sc(N3CCCC3)nc2N)c1 | > 200 | > 200 | > 200 | > 200 | > 200 | – | –
14 | – | – | COc1ccccc1C(=O)c1sc(N2CCCC2)nc1N | 185 | > 200 | 171 | > 200 | > 200 | – | –
15 | – | – | Nc1nc(N2CCCC2)sc1C(=O)c1ccc(Br)cc1 | > 200 | > 200 | > 200 | > 200 | > 200 | – | –
16 | inactive | – | COc1cc(C(=O)c2sc(N3CCOCC3)nc2N)cc(OC)c1OC | 8.8 | 24 | 25 | 22 | 38 | – | –
17 | – | – | COc1cc(C(=O)c2sc(N(C)Cc3ccccc3)nc2N)cc(OC)c1OC | > 200 | > 200 | > 200 | > 200 | > 200 | – | –
